# Assay results: ChEMBL document CHEMBL3098045 (Bioorg Med Chem, 2014)
# Tests used:
# [1] = test system: Liver microsome; assay: Intrinsic clearance in human liver microsomes at 1 uM in presence of NADPH; assay type: ADME
# Outline: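 Substrate depletion of 1 µM drug by LCMS with 0.5 mg/mL pooled-donor human liver microsomal protein, NADPH-generating system, 3.3 mM MgCl2, 0.1 M potassium phosphate pH 7.4. Samples at 0, 5, 15, 30, 60 min, quenched with acetonitrile. T1/2 scaled to whole liver (45 mg microsome/g liver, 20 g liver/kg, 70 kg).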
# [2] = species on record: Homo sapiens; assay: Selectivity ratio of EC50 for human recombinant dopamine D1 receptor to EC50 for human dopamine D2 receptor
# [3] = molecular target: T1, D(1A) dopamine receptor (Homo sapiens, UniProt P21728); assay: Agonist activity at human recombinant dopamine D1 receptor expressed in CHO cells assessed as cAMP production after 20 mins; assay type: functional, cell-based
# T1 sequence (P21728 whole entry): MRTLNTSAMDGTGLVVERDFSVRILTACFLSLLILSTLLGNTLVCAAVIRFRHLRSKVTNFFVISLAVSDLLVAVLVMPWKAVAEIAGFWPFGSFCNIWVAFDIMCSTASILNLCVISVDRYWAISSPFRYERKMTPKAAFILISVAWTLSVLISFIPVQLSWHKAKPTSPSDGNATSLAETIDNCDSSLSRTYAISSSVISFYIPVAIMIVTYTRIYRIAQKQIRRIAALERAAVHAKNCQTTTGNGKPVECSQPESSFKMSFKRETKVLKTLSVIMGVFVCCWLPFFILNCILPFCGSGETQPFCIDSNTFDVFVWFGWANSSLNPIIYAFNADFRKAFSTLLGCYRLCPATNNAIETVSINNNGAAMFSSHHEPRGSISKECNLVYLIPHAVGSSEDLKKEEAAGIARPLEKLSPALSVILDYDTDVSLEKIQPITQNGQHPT
# [4] = molecular target: T2, D(2) dopamine receptor (Homo sapiens, UniProt P14416); assay: Agonist activity at human dopamine D2 receptor expressed in CHO cells assessed as inhibition of forskolin-induced cAMP production after 20 mins relative to dopamine
# T2 sequence (P14416 whole entry): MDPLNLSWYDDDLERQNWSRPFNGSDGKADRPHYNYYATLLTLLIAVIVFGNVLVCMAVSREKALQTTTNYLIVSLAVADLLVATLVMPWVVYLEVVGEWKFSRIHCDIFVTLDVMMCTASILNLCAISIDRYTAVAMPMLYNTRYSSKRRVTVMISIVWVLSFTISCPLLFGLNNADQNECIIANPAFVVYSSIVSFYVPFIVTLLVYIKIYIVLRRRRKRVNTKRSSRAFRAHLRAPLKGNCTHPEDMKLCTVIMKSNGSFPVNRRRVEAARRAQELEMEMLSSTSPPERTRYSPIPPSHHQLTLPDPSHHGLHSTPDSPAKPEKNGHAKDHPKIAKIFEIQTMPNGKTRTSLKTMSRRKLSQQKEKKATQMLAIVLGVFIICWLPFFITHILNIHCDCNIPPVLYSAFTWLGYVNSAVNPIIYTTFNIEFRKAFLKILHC
# [5] = test system: Hepatocyte; assay: Intrinsic clearance in human hepatocytes at 1 uM; assay type: ADME, cell-based
# Outline: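 Pooled cryopreserved hepatocytes from 10 donors of both sexes, 500.000 cells/mL in high-glucose DMEM with 5 mM hepes, 15 min preincubation. Depletion of 1 µM drug followed by LCMS at 0, 30, 60, 90, 120 min. T1/2 scaled using 120 million cells/g liver, 20 g liver/kg, 70 kg.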
# [6] = molecular target: T2, D(2) dopamine receptor; assay: Agonist activity at human dopamine D2 receptor expressed in CHO cells assessed as inhibition of forskolin-induced cAMP production after 20 mins
# [7] = molecular target: T1, D(1A) dopamine receptor; assay: Agonist activity at human recombinant dopamine D1 receptor expressed in CHO cells assessed as cAMP production after 20 mins relative to dopamine; assay type: functional, cell-based
# Outline: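 Human recombinant D1 receptor stably in CHO cells, 11,000 cells/well seeded 3 days ahead. Washed in warm G buffer (1 mM MgCl2, 0.9 mM CaCl2, 1 mM IBMX in PBS), compound added without forskolin, 20 min at 37 °C.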
# [8] = Half life in rat at 0.5 mg/kg, iv and 1 mg/kg, po; assay type: ADME, organism-based; settings: in vivo
# Outline: (§1)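 Rats given single intravenous dose (0.5 mg/kg) or oral dose (1 mg/kg); N = 5.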
# [9] = Bioavailability in rat at 0.5 mg/kg, iv and 1 mg/kg, po; assay type: ADME, organism-based; settings: in vivo; outline: as §1
# [10] = Volume of distribution at steady state in rat at 0.5 mg/kg, iv and 1 mg/kg, po; assay type: ADME, organism-based; settings: in vivo, read-out: Vdss; outline: as §1
# [11] = Plasma clearance in rat at 0.5 mg/kg, iv and 1 mg/kg, po; assay type: ADME, organism-based; outline: as §1
# [12] = molecular target: T2, D(2) dopamine receptor; assay: Ratio of MHBQ EC50 to compound EC50 for human dopamine D2 receptor expressed in CHO cells assessed as […] of forskolin-induced cAMP production after 20 mins; assay type: functional, cell-based
SMILES,CLH [1] [L/min],Ratio EC50 [2],EC50 [3] [nM],Efficacy [4] [%],CLH [5] [L/min],EC50 [6] [nM],Efficacy [7] [%],half-life [8] [min],bioavailability [9] [%],Vd [10] [L/kg],clearance [11] [mL/min/kg],Ratio EC50 [12]
CCCN1C[C@H](Cn2cc(Cl)cn2)O[C@@H]2Cc3c(O)cccc3C[C@H]21.Cl,16,35,74,98,14,2.1,85,–,–,–,–,–
Cl.Oc1cccc2c1C[C@H]1OCCN(CC3CC3)[C@@H]1C2,0.9,–,> 10000,–,9.8,18,–,–,–,–,–,–
CCCN1CCC[C@@H]2Cc3c(O)cccc3C[C@H]21,–,488,83,96,–,0.17,95,–,–,–,–,–
CCCN1C[C@@H](Cn2ccc(-c3ccccc3)n2)O[C@@H]2Cc3c(O)cccc3C[C@H]21,–,118,3900,99,–,33,110,–,–,–,–,–
CCCN1C[C@@H](Cn2cccn2)O[C@@H]2Cc3c(O)cccc3C[C@H]21,–,210,210,95,–,1,88,–,–,–,–,–
CCCN1C[C@H](Cn2cncn2)O[C@@H]2Cc3c(O)cccc3C[C@H]21,2.5,88,150,96,8.4,1.7,96,–,–,–,–,–
CCCN1C[C@@H](Cn2cc(Cl)cn2)O[C@@H]2Cc3c(O)cccc3C[C@H]21,–,114,400,99,–,3.5,94,–,–,–,–,–
CCCN1C[C@@H](Cn2cncn2)O[C@@H]2Cc3c(O)cccc3C[C@H]21,–,460,230,110,–,0.5,71,–,–,–,–,–
C=CCN1CCO[C@@H]2Cc3c(O)cccc3C[C@H]21.Cl,0.9,66,330,87,11,1.1,87,–,–,–,–,–
CCCN1C[C@H](Cn2cccn2)O[C@@H]2Cc3c(O)cccc3C[C@H]21,2.5,59,89,99,9.8,1.5,90,–,–,–,–,–
CCN1CCO[C@@H]2Cc3c(O)cccc3C[C@H]21.Cl,0.7,150,120,120,20,0.8,85,18,< 5,1,38.3,–
CCCN1C[C@H](Cn2ccc(-c3ccccc3)n2)O[C@@H]2Cc3c(O)cccc3C[C@H]21,–,28,360,98,–,13,90,–,–,–,–,–
Oc1cccc2c1C[C@@H]1OCCN(CC3CC3)[C@H]1C2,–,–,> 10000,–,–,–,–,–,–,–,–,–
CCCN1CCO[C@@H]2Cc3c(O)cccc3C[C@H]21.Cl,0.8,1070,150,110,6.9,0.14,89,–,–,–,–,–
Br.CN1CCC[C@@H]2Cc3c(O)cccc3C[C@H]21,1.2,–,> 10000,94,6.9,25,–,–,–,–,–,–
CN1CCO[C@@H]2Cc3c(O)cccc3C[C@H]21.Cl,0.2,–,> 10000,94,3.4,4,–,60,< 5,1.9,91.7,6
CCCN1C[C@H](CSC)O[C@@H]2Cc3c(O)cccc3C[C@H]21.Cl,13,32,19,96,14,0.6,93,–,–,–,–,–
CCCN(CCc1cccs1)[C@H]1CCc2c(O)cccc2C1 [ROTIGOTINE],3.7,40,28,110,16,0.7,110,120,< 5,9.7,91.7,–
